ChEMBL document CHEMBL1821604, “Anticancer activity and cDNA microarray studies of a (RS)-1,2,3,5-tetrahydro-4,1-benzoxazepine-3-yl]-6-chloro-9H-purine, and an acyclic (RS)-O,N-acetalic 6-chloro-7H-purine” (Eur J Med Chem, 2011)

Columns and labels:
Format in all cases: functional
HT-29 [1] = assay: Down regulation of PGLYRP4 gene expression in human HT-29 cells at IC50 after 48 hrs by cDNA microarray technique relative to control
MCF7 [2] = assay: Upregulation of CD84 gene expression in human MCF7 cells at IC50 after 48 hrs by cDNA microarray technique relative to control
MCF7 [3] = assay: Down regulation of DKFZp667G2110 gene expression in human MCF7 cells at IC50 after 48 hrs by cDNA microarray technique relative to control
How it was run: (§1)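 8 × 10⁶ cells exposed 48 h to compound at its IC50 concentration; total RNA isolated with trizol/chloroform and RNeasy columns including on-column DNase step; RNA quantified by OD 260/280; DMSO-treated cultures as control.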

HT-29 [4] = assay: Upregulation of PDE4B gene expression in human HT-29 cells at IC50 after 48 hrs by cDNA microarray technique relative to control
HT-29 [5] = assay: Down regulation of MOG gene expression in human HT-29 cells at IC50 after 48 hrs by cDNA microarray technique relative to control
MCF7 [6] = assay: Down regulation of FLJ22955 gene expression in human MCF7 cells at IC50 after 48 hrs by cDNA microarray technique relative to control
How it was run: (§2)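 Cells (8 × 10⁶) were cultured in DMEM with 10% heat-inactivated FBS at 37 °C under 5% CO₂. They were exposed for 48 h to compound at its IC₅₀, with DMSO-treated parallel cultures as controls (final DMSO ≤0.1% v/v). Total RNA was isolated by trizol/chloroform phase separation, RNeasy column cleanup and on-column DNase, then quantified by OD260/OD280. Expression was profiled by cDNA microarray relative to control.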

MCF7 [7] = assay: Upregulation of FLJ10945 gene expression in human MCF7 cells at IC50 after 48 hrs by cDNA microarray technique relative to control
MCF7 [8] = assay: Down regulation of HLA-DOB gene expression in human MCF7 cells at IC50 after 48 hrs by cDNA microarray technique relative to control; how it was run: as §2
MCF7 [9] = assay: Down regulation of CORO2B gene expression in human MCF7 cells at IC50 after 48 hrs by cDNA microarray technique relative to control; how it was run: as §1
MCF7 [10] = assay: Down regulation of THSD2 gene expression in human MCF7 cells at IC50 after 48 hrs by cDNA microarray technique relative to control
HT-29 [11] = assay: Down regulation of SCD4 gene expression in human HT-29 cells at IC50 after 48 hrs by cDNA microarray technique relative to control
MCF7 [12] = assay: Upregulation of WBSCR27 gene expression in human MCF7 cells at IC50 after 48 hrs by cDNA microarray technique relative to control
MCF7 [13] = assay: Upregulation of ADPN gene expression in human MCF7 cells at IC50 after 48 hrs by cDNA microarray technique relative to control
MCF7 [14] = assay: Down regulation of FLJ12985 gene expression in human MCF7 cells at IC50 after 48 hrs by cDNA microarray technique relative to control; how it was run: as §2
MCF7 [15] = assay: Upregulation of BTBD12 gene expression in human MCF7 cells at IC50 after 48 hrs by cDNA microarray technique relative to control
HT-29 [16] = assay: Upregulation of TREM4 gene expression in human HT-29 cells at IC50 after 48 hrs by cDNA microarray technique relative to control
MCF7 [17] = assay: Down regulation of TMPRSS6 gene expression in human MCF7 cells at IC50 after 48 hrs by cDNA microarray technique relative to control
MCF7 [18] = assay: Upregulation of MRPL49 gene expression in human MCF7 cells at IC50 after 48 hrs by cDNA microarray technique relative to control
MCF7 [19] = assay: Down regulation of C9orf125 gene expression in human MCF7 cells at IC50 after 48 hrs by cDNA microarray technique relative to control; how it was run: as §1
HT-29 [20] = assay: Down regulation of HKE2 gene expression in human HT-29 cells at IC50 after 48 hrs by cDNA microarray technique relative to control; how it was run: as §2
MCF7 [21] = assay: Down regulation of PARP9 gene expression in human MCF7 cells at IC50 after 48 hrs by cDNA microarray technique relative to control
MCF7 [22] = assay: Upregulation of RHOH gene expression in human MCF7 cells at IC50 after 48 hrs by cDNA microarray technique relative to control
MCF7 [23] = assay: Upregulation of ANKRD35 gene expression in human MCF7 cells at IC50 after 48 hrs by cDNA microarray technique relative to control
MCF7 [24] = assay: Upregulation of ATP12A gene expression in human MCF7 cells at IC50 after 48 hrs by cDNA microarray technique relative to control
HT-29 [25] = assay: Down regulation of DRD5 gene expression in human HT-29 cells at IC50 after 48 hrs by cDNA microarray technique relative to control; how it was run: as §2
HT-29 [26] = assay: Down regulation of LMNB1 gene expression in human HT-29 cells at IC50 after 48 hrs by cDNA microarray technique relative to control; how it was run: as §2
MCF7 [27] = assay: Upregulation of SCGB1D2 gene expression in human MCF7 cells at IC50 after 48 hrs by cDNA microarray technique relative to control
MCF7 [28] = assay: Down regulation of FBXL7 gene expression in human MCF7 cells at IC50 after 48 hrs by cDNA microarray technique relative to control; how it was run: as §2
MCF7 [29] = assay: Down regulation of ZNF365 gene expression in human MCF7 cells at IC50 after 48 hrs by cDNA microarray technique relative to control
HT-29 [30] = assay: Down regulation of PRP19 gene expression in human HT-29 cells at IC50 after 48 hrs by cDNA microarray technique relative to control
MCF7 [31] = assay: Down regulation of THC2438856 gene expression in human MCF7 cells at IC50 after 48 hrs by cDNA microarray technique relative to control
MCF7 [32] = assay: Upregulation of GALNT13 gene expression in human MCF7 cells at IC50 after 48 hrs by cDNA microarray technique relative to control
MCF7 [33] = assay: Upregulation of ZNF505 gene expression in human MCF7 cells at IC50 after 48 hrs by cDNA microarray technique relative to control
MCF7 [34] = assay: Upregulation of FLJ14075 gene expression in human MCF7 cells at IC50 after 48 hrs by cDNA microarray technique relative to control
HT-29 [35] = assay: Down regulation of HSPA1A gene expression in human HT-29 cells at IC50 after 48 hrs by cDNA microarray technique relative to control; how it was run: as §2
MCF7 [36] = assay: Upregulation of OXSR1 gene expression in human MCF7 cells at IC50 after 48 hrs by cDNA microarray technique relative to control
MCF7 [37] = assay: Down regulation of OR8A1 gene expression in human MCF7 cells at IC50 after 48 hrs by cDNA microarray technique relative to control
HT-29 [38] = assay: Upregulation of PLOD2 gene expression in human HT-29 cells at IC50 after 48 hrs by cDNA microarray technique relative to control

`COC(CN(c1ccccc1CO)S(=O)(=O)c1ccccc1[N+](=O)[O-])n1cnc2ncnc(Cl)c21` (racemic) was tested, and the “fold change (FC)” value (HT-29 [1]) was -2.02, the “fold change (FC)” value (MCF7 [2]) was 3.37 and the “fold change (FC)” value (MCF7 [3]) was -2.15. For the same compound, the “fold change (FC)” value (HT-29 [4]) was 3.84, the “fold change (FC)” value (HT-29 [5]) was -2.65 and the “fold change (FC)” value (MCF7 [6]) was -2.65. The “fold change (FC)” value (MCF7 [7]) was 2.07, the “fold change (FC)” value (MCF7 [8]) was -2.26 and the “fold change (FC)” value (MCF7 [9]) was -2.01. The “fold change (FC)” value (MCF7 [10]) was -2.28, the “fold change (FC)” value (HT-29 [11]) was -2.25 and the “fold change (FC)” value (MCF7 [12]) was 3.59. The “fold change (FC)” value (MCF7 [13]) was 2.37, the “fold change (FC)” value (MCF7 [14]) was -2.11 and the “fold change (FC)” value (MCF7 [15]) was 3.24. The “fold change (FC)” value (HT-29 [16]) was 2.27.

For `O=C(OCC1c2ccccc2-c2ccccc21)N1CC(n2cnc3c(Cl)ncnc32)OCc2ccccc21` (racemic), the “fold change (FC)” value (MCF7 [17]) was -2.03, the “fold change (FC)” value (MCF7 [18]) was 3.12 and the “fold change (FC)” value (MCF7 [19]) was -3.38. The “fold change (FC)” value (HT-29 [20]) was -2, the “fold change (FC)” value (MCF7 [21]) was -3.23 and the “fold change (FC)” value (MCF7 [22]) was 2.2. The “fold change (FC)” value (MCF7 [23]) was 6.08, the “fold change (FC)” value (MCF7 [24]) was 2.05 and the “fold change (FC)” value (HT-29 [25]) was -2.3. The “fold change (FC)” value (HT-29 [26]) was -3, the “fold change (FC)” value (MCF7 [27]) was 6.02 and the “fold change (FC)” value (MCF7 [28]) was -2.86. The “fold change (FC)” value (MCF7 [29]) was 2, the “fold change (FC)” value (HT-29 [30]) was -3.33 and the “fold change (FC)” value (MCF7 [31]) was -3.05. The “fold change (FC)” value (MCF7 [32]) was 3.23, the “fold change (FC)” value (MCF7 [33]) was 5.62 and the “fold change (FC)” value (MCF7 [34]) was 4.84. For the same compound, the “fold change (FC)” value (HT-29 [35]) was -2.2, the “fold change (FC)” value (MCF7 [36]) was 2.21 and the “fold change (FC)” value (MCF7 [37]) was -3.03. The “fold change (FC)” value (HT-29 [38]) was 2.76.
